The record followed here is ChEMBL document CHEMBL1126310, “Affinity probes for the avermectin binding proteins” (J Med Chem, 1992).

Holding throughout (format): functional
The test system of one assay is Artemia salina. The assay is described as follows: Compound was evaluated for the biological activity by (Artemia salina) brine shrimp immobilization assay. Put shortly: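 Compounds dissolved at 1 mg/mL in acetonitrile, tested in duplicate as 2-fold serial dilutions in acetonitrile across a row. Brine shrimp added in 0.20 mL brine per well. Immobilization scored by microscope after 6 h at room temperature; IC100 reported.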

Assay [1] relates to Caenorhabditis elegans. Put plainly: Compound was evaluated for the biological activity by Caenorhabditis elegans motility assay. Put shortly:
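About 100 worms per tube, rinsed and resuspended in Krebs bicarbonate buffer pH 7.4. Compounds in DMSO, final 1% DMSO in 500 μL. After 16 h at 22 °C, motility scored by microscope; percentage of immotile worms determined at several concentrations per compound.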

Assay [2] deals with Caenorhabditis elegans. Put plainly: Compound was evaluated for the binding affinity for Caenorhabditis elegans avermectin using Caenorhabditis elegans membrane homogenates using [3H]IVM as radioligand. Summed up:
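C. elegans worms washed with 50 mM HEPES pH 7.4, homogenized; 1000g supernatant spun at 28 000g, pellet resuspended to about 12.5 μg protein/mL. Membranes (1.0 mL) incubated with [3H]-IVM (22,23-ditritioivermectin) at 22 °C for 45 min with and without analogs. Filtration over GF/B filters, rinse with cold HEPES containing 0.25% Triton X-100, scintillation counting; IC50 reported.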

In brackets after ≈: the same amount, converted by molar mass.

For orientation: IC50 means the point on the concentration scale where inhibition reaches its midpoint. As to `CCC(C)[C@H]1O[C@]2(CC[C@@H]1C)C[C@@H]1C[C@@H](C/C=C(\C)C(OCOCCN3CC3)[C@@H](C)/C=C/C=C3\COC4[C@H](O)C(C)=C[C@@H](C(=O)O1)[C@]34O)O2` (stereo partly specified), in the assay with Artemia salina, the IC100 worked out at 3470 ng/mL. Besides, the EC50 in the assay on Caenorhabditis elegans [1] (read-out: ED50 (the source's name)) turned out to be 0.048 µg/mL (≈ 0.07 µM). Also, in the assay with Caenorhabditis elegans [2] (Caenorhabditis elegans, 45 min), the IC50 was found to be 5 nM.
IVERMECTIN [listing 1 of 2 here]: the IC50 at Caenorhabditis elegans [2] is 0.1 nM.
As to IVERMECTIN [listing 2 of 2 here], the IC100 with Artemia salina worked out at 430 ng/mL. Further, the ED50 in the assay on Caenorhabditis elegans [1] amounted to 0.007 µg/mL.
